SMARCA2 act = SMARCA2 function activation, primary screen; MG213 cells, MMTV-luciferase reporter, dexamethasone, overnight; activation, % at 9.1 µM; hit rate 1% among 370,000; in the data active = activation above about 7.8%;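 note: 0% = vehicle wells and 100% = reference activator wells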
Yeast superoxide = caloric restriction mimetics inhibiting age-related superoxide in yeast. S. cerevisiae aged cells, superoxide DHE fluorescence; hits give low values. superoxide response (% of plate mean), % at 10 µM. hit rate 0.18% among 330,000;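 active = superoxide response under a set limit, about three screen SD below normal, cut at about 65% in these data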;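 note: yeast aged for seven days with compound at 30 °C before DHE staining; 100% = average MFI of all compound-treated wells on the plate with controls excluded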
Lipid droplet = hepatic lipid droplet formation modulation; AML12 mouse hepatocytes, oleate lipid droplets, BODIPY imaging; inhibition, % at 6.5 µM; hit rate 0.4% among 240,000; AID 1656;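 active = lipid droplet intensity inhibited by at least 50%, with more than 500 cells counted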
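Test system: AML12 hepatocytes (mouse); reagent: oleate loading, 100 µM; dosing: one dose, 6.5 µM compound; incubation: overnight exposure; signal: fluorescence imaging, 20x objective, two fields per well; read-out basis: % inhibition of corrected integrated BODIPY droplet signal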
SR-BI DiI-HDL act = activators of SR-BI mediated HDL lipid uptake; hit rate 0.096% among 320,000; CHO ldlA[mSR-BI] cells, DiI-HDL uptake fluorescence, 3 h; 100 = double the neutral-control signal; activation, % at 12.5 µM; AID 504775;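 active = mean replicate activation of at least 60% and every replicate at or above 60%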;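 note: 0% = median plate neutral-control signal and 100% = twice that signal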
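material = CHO ldlA[mSR-BI] cells | medium = Ham's F12 with 0.5% BSA, HEPES 25 mM, pH 7.4 | reagent = fluorescent DiI-HDL, 10 µg/mL final | compound dosing = single-point compound dose | incubation = 3 h, 37 °C | measured by = bottom-read fluorescence, 550/595 nm | measure = HDL uptake via cellular fluorescence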
AHR activator = activators of human aryl hydrocarbon receptor. P35869. AHR-responsive luciferase reporter cells, luminescence. activation, % at 5 µM. hit rate 2.5% among 320,000; in the data active = activation above about 47%;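 note: 0% = vehicle wells and 100% = reference agonist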
SR-BI DiI inh = inhibitors of mouse SR-BI mediated HDL lipid uptake. Q61009. ldlA[mSR-BI] CHO cells, DiI-HDL uptake fluorescence, 3 h. inhibition, % at 12.5 µM. hit rate 0.96% among 320,000. AID 488896;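 active = mean replicate inhibition of at least 70% and a set share of replicates each scoring 70 or more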;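 note: 0% = median of neutral control wells and 100% = median of positive control wells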
Target sequence (Q61009 whole entry, looked up): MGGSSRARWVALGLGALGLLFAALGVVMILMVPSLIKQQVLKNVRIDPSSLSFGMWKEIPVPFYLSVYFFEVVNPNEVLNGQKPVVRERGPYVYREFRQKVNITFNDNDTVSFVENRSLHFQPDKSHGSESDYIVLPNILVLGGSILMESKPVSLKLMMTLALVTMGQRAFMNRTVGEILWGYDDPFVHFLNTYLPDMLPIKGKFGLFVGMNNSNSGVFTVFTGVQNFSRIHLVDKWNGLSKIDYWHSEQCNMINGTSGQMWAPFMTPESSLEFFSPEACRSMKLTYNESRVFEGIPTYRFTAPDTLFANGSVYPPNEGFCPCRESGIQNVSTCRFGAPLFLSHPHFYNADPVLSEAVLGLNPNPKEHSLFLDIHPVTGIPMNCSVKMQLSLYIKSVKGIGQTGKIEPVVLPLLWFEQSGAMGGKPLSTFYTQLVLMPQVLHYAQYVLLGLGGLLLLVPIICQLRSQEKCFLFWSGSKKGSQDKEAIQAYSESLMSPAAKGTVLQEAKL
SMARCA2 act conf = confirmation of SMARCA2 (BRM) function activators | hit rate 30% among 3,500 | activation, % at 9.1 µM | MG213 cells, MMTV-luciferase with dexamethasone, luminescence, overnight; MG213 cells expressing E1A, Rb sequestered; DMSO wells 0%, reference activator 100% | AID 652260 | shares compounds with SMARCA2 act;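 active = activation above its plate's cutoff, the mean activation of tested wells plus 3 SD, cut at about 7.9% in these data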
VP16 Luc act = counter-screen for SMARCA2 activators: GAL4-VP16 luciferase reporter activation; shares compounds with SMARCA2 act; HEK293 GAL4-VP16 pG5luc reporter, luciferase luminescence; scaled: DMSO wells 0%, SAHA wells 100%; activation, % at 9.1 µM; hit rate 41% among 3,500;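 active = activation above the solvent-only control well mean plus 3 SD, averaged across control plates, cut at about 5.2% in these data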
Active calls of the source: *; i = inactive; · = no result shown. Shown are actives, neighbours in structure and some others; about 4.3% of the full set was active somewhere.

SMILES | SMARCA2 act | Yeast superoxide | Lipid droplet | SR-BI DiI-HDL act | AHR activator | SR-BI DiI inh | SMARCA2 act conf | VP16 Luc act
Cc1ccc2nc(-c3ccc(NC(=O)CSCC(=O)O)cc3)sc2c1 | 16* | 106 | -5 | · | 3 | · | 6 | 20*
C=C[C@@]1(C)CC(=O)[C@]2(O)[C@@]3(C)[C@@H](O)CCC(C)(C)[C@@H]3[C@H](O)[C@H](OC(C)=O)[C@@]2(C)O1 | 21* | 86 | · | 2 | 10 | -2 | 21* | 25*
O=[N+]([O-])c1cc(O)c2ncccc2c1 | 21* | 136 | 15 | · | 17 | · | 1 | 2
O=C(COc1cccnc1[N+](=O)[O-])Nc1cccc(Br)c1 | 11* | 105 | · | -9 | -1 | 9 | 7 | 5
COC(=O)[C@]12C[C@H](CC(=O)NCCC(C)C)C(=O)N(CCC3=CCCCC3)C1=C[C@H](C1CCCC1)O[C@@H]2C | -5 | · | · | · | · | · | · | ·
COc1cccc(C(=O)Nc2ccc(NC(=O)C(C)C)nc2)c1 | 8.5* | 90 | · | 1 | 0 | -1 | 2 | 3
CC(C)CSc1nnc(-c2ccco2)n1C | 8.4* | · | · | · | · | · | 8.9* | 2
O=C(N/N=C\c1cn[nH]c1-c1ccccc1)c1ccc([N+](=O)[O-])cc1 | 6 | 99 | -8 | -9 | 17 | 9 | · | ·
Cc1ccc(Cc2c(-c3ccc(Br)cc3)nc3cc(C)ccn23)cc1 | 8.2* | · | · | · | · | · | 5 | 4
N/C(=N\OC(=O)c1cccs1)c1cccc([N+](=O)[O-])c1 | 11* | 96 | -12 | -5 | 34 | 5 | 2 | 6.5*
Cc1nc2ccccc2c(N)c1C(=O)/C=C/c1ccccc1 | -4 | 85 | -11 | -11 | 10 | 11 | · | ·
COc1cccc(CC(=O)Nc2nc(C)cs2)c1 | 8.6* | 92 | 1 | 5 | 5 | -5 | 4 | 2
C=CCn1c(O)c(N=NC(=O)C(O)c2ccccc2)c2ccccc21 (stereo unspecified) | -1 | 89 | -19 | -23 | 20 | 23 | · | ·
Cc1cc(-c2ccccc2)nc(N/N=C/c2cccnc2)n1 | 5 | 96 | 4 | -32 | 3 | 32 | · | ·
O=C(NNC(=O)C1CC2CCC1C2)c1sc2ccccc2c1Cl (stereo unspecified) | 8.4* | 88 | -7 | -26 | 4 | 26 | 5 | 5
CC(C)c1ccc(S(=O)(=O)/N=C2/C=CC(=O)c3ccccc32)cc1 | · | · | 18 | · | · | · | · | ·
CCOc1ccc(OCc2ccc(C(=O)Nc3ccc(Cl)cn3)o2)cc1 | 10* | 96 | -34 | -23 | 9 | 23 | 4 | 3
CCOC(=O)CSc1n[nH]c(-c2ccco2)n1 | 9.4* | 95 | · | 21 | -1 | -21 | -5 | 2
COCCNC(=O)CN1CCCCCC1 | 8.3* | 108 | 24 | 26 | -2 | -26 | 2 | 1
COc1ccc(C(=O)NNC(=O)c2ccncc2)cc1[N+](=O)[O-] | -1 | 101 | 26 | -1 | 0 | 1 | · | ·
CC1CC(NC(=O)/C=C/C(=O)O)CC(C)(C)C1 (stereo unspecified) | 10* | 97 | -3 | 17 | 0 | -17 | -2 | 1
COC(=O)[C@]12CCCCC=C1N(Cc1ccc(OC)cc1)C(=O)[C@@H]2CC(=O)NCc1ccc(OC)c(OC)c1 | -2 | · | · | · | · | · | · | ·
CC(C)=CC(=O)OCc1csc(CC(=O)Nc2ccccc2C)n1 | -1 | 94 | 2 | 5 | 9 | -5 | · | ·
Cc1ccc(NC(=S)NNC(=O)CSc2nc3sc4c(c3c(=O)n2-c2ccccc2)CCCC4)cc1 | 1 | · | · | · | · | · | · | ·
CC(C)C[C@H]1COc2cccc(F)c2S(=O)(=O)N1Cc1cn(CCC2OCCO2)nn1 | -2 | · | · | · | · | · | · | ·
SMILES | SMARCA2 act | Yeast superoxide | Lipid droplet | SR-BI DiI-HDL act | AHR activator | SR-BI DiI inh | SMARCA2 act conf | VP16 Luc act
COc1cccc(C(=O)Nc2ccc(NC(=O)C3CC3)cn2)c1 | 8.4* | 93 | · | · | 12 | · | -1 | 8.2*
Cn1c(C(=O)N2CCN(Cc3ccccc3)CC2)cc2c(=O)n(C)c3ccccc3c21 | 8.9* | 95 | · | -56 | 12 | 56 | 4 | 0
O=C(CSC1=NC2(CCCCC2)N=C1c1ccccc1)Nc1ccc2c(c1)OCCO2 | 1 | 91 | 6 | -3 | 1 | 3 | · | ·
O=C(O)/C=C/c1ccc([N+](=O)[O-])o1 | -4 | 96 | -5 | 25 | -3 | -25 | · | ·
Cc1cc(NC(=O)CSc2nc3c(sc4ccccc43)c(=O)n2CCCN2CCOCC2)n[nH]1 | 20* | 101 | · | 20 | 32 | -20 | 36* | -1
COc1cccc(N2CCN(C(=O)c3ccc(CSc4nc5ccncc5[nH]4)cc3)CC2)c1 | -1 | 96 | 1 | 12 | 3 | -12 | · | ·
O=C(c1cccc(F)c1)n1ccc2ccc(-c3ccc4ccn(Cc5ccccc5)c4c3)cc21 | -1 | · | · | · | · | · | · | ·
O=C(NC1CCC1)c1ccc(C#CC2CC2)c[n+]1[O-] | 15* | · | · | · | · | · | 11* | 5.2*
COC(=O)[C@]1(CNC(=O)NCCc2ccc(OC)c(OC)c2)CC(=O)N(C)[C@@H]1c1ccccc1 | -1 | · | · | · | · | · | · | ·
CC(=O)Nc1c(C(=O)O)oc2ccccc12 | 8.1* | 98 | · | -2 | 8 | 2 | 0 | 0
CC(=O)c1ccc(NC(=O)NC2CCCCN(Cc3cccc(Cl)c3)C2=O)cc1 (stereo unspecified) | -4 | · | · | · | · | · | · | ·
CSc1sc(C(=O)NNC(C)=O)c2c1C1(CCC2)SCCS1 | 2 | 87 | -5 | -7 | 6 | 7 | · | ·
Cc1cc(C)c2[nH]c(=O)c(CN(Cc3cccnc3)C(=S)NCCCN(C)C)cc2c1 | 11* | 90 | 0 | 15 | 4 | -15 | -4 | 2
NNC(=O)c1ccc(Cn2cc(Br)cn2)o1 | 8.1* | 98 | 1 | 15 | 31 | -15 | -1 | 1
COc1ccc(N=Nc2ccc(N)nc2N)cc1 | 12* | 134 | 5 | -10 | 8 | 10 | 11* | 20*
COc1ccc(OCC(=O)N/N=C2\CCCCc3ccccc32)cc1 | -2 | 146 | -38 | 1 | 2 | -1 | · | ·
C#CCNC(=O)C[C@H]1C[C@@]2(C(=O)OC)C(=C[C@H](C(C)(C)C)O[C@@H]2C)N(CCC2=CCCCC2)C1=O | -1 | · | · | · | · | · | · | ·
CC(=O)N1CCn2c3c(c(=O)c4cc(C)ccc42)CCC31 (stereo unspecified) | 3 | 111 | 3 | 2 | -2 | -2 | · | ·
Cc1cc(C)cc(OC(=O)CS(=O)c2ccc(C(F)(F)F)cc2[N+](=O)[O-])c1 (stereo unspecified) | 14* | i | · | 19 | 29 | -19 | 13* | 4
